In ChEMBL document CHEMBL1124416, “5-(1-piperazinyl)-1H-1,2,4-triazol-3-amines as antihypertensive agents” (1989):

How the values were obtained:
Rattus norvegicus [1] = test: Assessment of antihypertensive activity at 100 mg/kg administered perorally by measuring the heart rate in rats; assay type: functional; conditions: route oral
Rattus norvegicus [2] = species: Rattus norvegicus; assay type: functional, Artery; conditions: dose 100 mg/kg; route oral
Rattus norvegicus [3] = test: The antihypertensive activity was assessed by measuring the heart rate in rats when administered at 50 mg/kg; assay type: functional
Summary of the method: (§1)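 16-week-old male SH rats (Okamoto) were dosed by oral gavage in 3% starch in normal saline (2 mL/kg), plus an oral saline load of 25 mL/kg. They were redosed at 24 h without the saline load. MABP and HR were taken by direct femoral arterial puncture under local anesthesia 4 h after the second dose. HR was rounded to 10 bpm.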

Rattus norvegicus [4] = test: The antihypertensive activity was assessed by measuring the mean arterial blood pressure in rats when administered at 50 mg/kg; assay type: functional; summary of the method: as §1
Rattus norvegicus [5] = test: The antihypertensive activity was assessed by measuring the heart rate in rats when administered at 30 mg/kg; assay type: functional; summary of the method: as §1
Rattus norvegicus [6] = test: The antihypertensive activity was assessed by measuring the heart rate in rats when administered at 10 mg/kg; assay type: functional; summary of the method: as §1
Rattus norvegicus [7] = test: The antihypertensive activity was assessed by measuring the mean arterial blood pressure in rats when administered at 30 mg/kg; assay type: functional; summary of the method: as §1
Rattus norvegicus [8] = test: The antihypertensive activity was assessed by measuring the mean arterial blood pressure in rats when administered at 10 mg/kg; assay type: functional; summary of the method: as §1
Rattus norvegicus [9] = test: The antihypertensive activity at 100 mg/kg administered perorally was assessed by measuring the mean arterial blood pressure (MABP) in rats; assay type: functional; conditions: route oral
Summary of the method: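 Male SH rats (Okamoto, 16 weeks old) got 100 mg/kg by oral gavage in 3% starch in normal saline (2 mL/kg), then an oral 25 mL/kg saline load. They were redosed at 24 h without the load. MABP and HR were taken by direct femoral arterial puncture under local anesthesia 4 h after the second dose, in one to three rats per compound. Active: one rat reduced to 116 mmHg, or a two-rat average reduced to 122 mmHg.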

Compound: Cc1cccc(CN2CCN(c3n[nH]c(N)n3)CC2)c1
- HR (Rattus norvegicus [1]): 440 beats min-1
- MABP (Rattus norvegicus [2]): 132 mmHg

Compound: Nc1n[nH]c(N2CCN(C(=O)c3ccco3)CC2)n1
- HR (Rattus norvegicus [1]): 410 beats min-1
- MABP (Rattus norvegicus [2]): 142 mmHg

Compound: CC(C)(C)c1ccc(C(=O)N2CCN(c3n[nH]c(N)n3)CC2)cc1
- HR (Rattus norvegicus [1]): 400 beats min-1
- MABP (Rattus norvegicus [2]): 141 mmHg

Compound: Nc1n[nH]c(N2CCN(C(c3ccccc3)c3ccc(Cl)cc3)CC2)n1 (stereo unspecified)
- HR (Rattus norvegicus [1]): 350 beats min-1
- MABP (Rattus norvegicus [2]): 115 mmHg

Compound: Nc1n[nH]c(N2CCN(Cc3ccc(F)cc3)CC2)n1
- HR (Rattus norvegicus [1]): 360 beats min-1
- MABP (Rattus norvegicus [2]): 97 mmHg

Compound: COc1cc(CN2CCN(c3n[nH]c(N)n3)CC2)cc(OC)c1OC
- HR (Rattus norvegicus [1]): 440 beats min-1
- MABP (Rattus norvegicus [2]): 132 mmHg

Compound: Nc1n[nH]c(N2CCN(CC3CCCCC3)CC2)n1
- HR (Rattus norvegicus [1]): 420 beats min-1
- MABP (Rattus norvegicus [2]): 123 mmHg

Compound: Clc1cccc(Cl)c1NC1=NCCN1 [CLONIDINE]
- HR (Rattus norvegicus [1]): 180 beats min-1
- MABP (Rattus norvegicus [2]): 102 mmHg

Compound: Nc1n[nH]c(N2CCN(CCNCc3ccncc3)CC2)n1
- HR (Rattus norvegicus [1]): 440 beats min-1
- MABP (Rattus norvegicus [2]): 144 mmHg

Compound: Nc1n[nH]c(N2CCN(Cc3ccccc3F)CC2)n1
- HR (Rattus norvegicus [1]): 350 beats min-1
- HR (Rattus norvegicus [3]): 330 beats min-1
- MABP (Rattus norvegicus [2]): 97 mmHg
- MABP (Rattus norvegicus [4]): 79 mmHg

Compound: CC(C)(C)c1ccc(CN2CCN(c3n[nH]c(N)n3)CC2)cc1
- HR (Rattus norvegicus [1]): 350 beats min-1
- MABP (Rattus norvegicus [2]): 130 mmHg

Compound: Cc1cc(C)c(CN2CCN(c3n[nH]c(N)n3)CC2)c(C)c1
- HR (Rattus norvegicus [1]): 430 beats min-1
- MABP (Rattus norvegicus [2]): 137 mmHg

Compound: Nc1n[nH]c(N2CCN(Cc3ccc(Cl)c(Cl)c3)CC2)n1
- HR (Rattus norvegicus [1]): 330 beats min-1
- MABP (Rattus norvegicus [2]): 95 mmHg

Compound: Nc1n[nH]c(N2CCN(c3ccccc3)CC2)n1
- HR (Rattus norvegicus [1]): 340 beats min-1
- MABP (Rattus norvegicus [2]): 128 mmHg

Compound: Br.Br.Nc1n[nH]c(N2CCNCC2)n1
- HR (Rattus norvegicus [1]): 410 beats min-1
- MABP (Rattus norvegicus [2]): 92 mmHg

Compound: Nc1n[nH]c(N2CCN(Cc3ccco3)CC2)n1
- HR (Rattus norvegicus [1]): 410 beats min-1
- HR (Rattus norvegicus [5]): 440 beats min-1
- HR (Rattus norvegicus [3]): 370 beats min-1
- HR (Rattus norvegicus [6]): 440 beats min-1
- MABP (Rattus norvegicus [2]): 114 mmHg
- MABP (Rattus norvegicus [7]): 115 mmHg
- MABP (Rattus norvegicus [4]): 102 mmHg
- MABP (Rattus norvegicus [8]): 153 mmHg

Compound: Nc1n[nH]c(N2CCN(CCCOc3ccccc3)CC2)n1
- HR (Rattus norvegicus [1]): 310 beats min-1
- MABP (Rattus norvegicus [2]): 89 mmHg

Compound: CN(C)CCCN1CCN(c2n[nH]c(N)n2)CC1
- HR (Rattus norvegicus [1]): 420 beats min-1
- MABP (Rattus norvegicus [2]): 140 mmHg

Compound: Nc1n[nH]c(N2CCN(Cc3ccccc3[N+](=O)[O-])CC2)n1
- HR (Rattus norvegicus [1]): 430 beats min-1
- MABP (Rattus norvegicus [2]): 135 mmHg

Compound: COc1ccccc1N1CCN(c2n[nH]c(N)n2)CC1
- HR (Rattus norvegicus [1]): 440 beats min-1
- MABP (Rattus norvegicus [2]): 157 mmHg

Compound: Nc1n[nH]c(N2CCN(Cc3ccncc3)CC2)n1
- HR (Rattus norvegicus [1]): 380 beats min-1
- MABP (Rattus norvegicus [2]): 142 mmHg

Compound: Nc1n[nH]c(N2CCN(Cc3c(Cl)cccc3Cl)CC2)n1
- HR (Rattus norvegicus [1]): 400 beats min-1
- MABP (Rattus norvegicus [2]): 140 mmHg

Compound: CC(=O)N1CCN(c2n[nH]c(N)n2)CC1
- HR (Rattus norvegicus [1]): 440 beats min-1
- MABP (Rattus norvegicus [2]): 142 mmHg

Compound: Nc1n[nH]c(N2CCN(c3ccccn3)CC2)n1
- HR (Rattus norvegicus [1]): 430 beats min-1
- MABP (Rattus norvegicus [2]): 133 mmHg

Compound: Nc1n[nH]c(N2CCN(CC3CCCC3)CC2)n1
- HR (Rattus norvegicus [3]): 440 beats min-1
- MABP (Rattus norvegicus [2]): 114 mmHg
- MABP (Rattus norvegicus [4]): 117 mmHg

Compound: CN(C)c1ccc(CN2CCN(c3n[nH]c(N)n3)CC2)cc1Br
- HR (Rattus norvegicus [1]): 320 beats min-1
- MABP (Rattus norvegicus [2]): 116 mmHg

Compound: Nc1n[nH]c(N2CCN(C(=O)c3ccc(-c4ccccc4)cc3)CC2)n1
- HR (Rattus norvegicus [1]): 400 beats min-1
- MABP (Rattus norvegicus [2]): 138 mmHg

Compound: CN(C)c1ccc(CN2CCN(c3n[nH]c(N)n3)CC2)c(Cl)c1
- HR (Rattus norvegicus [1]): 400 beats min-1
- MABP (Rattus norvegicus [2]): 120 mmHg

Compound: Cc1ccccc1CN1CCN(c2n[nH]c(N)n2)CC1
- HR (Rattus norvegicus [1]): 410 beats min-1
- MABP (Rattus norvegicus [2]): 131 mmHg

Compound: Nc1ccc(CN2CCN(c3n[nH]c(N)n3)CC2)cc1
- HR (Rattus norvegicus [1]): 380 beats min-1
- MABP (Rattus norvegicus [2]): 109 mmHg

Compound: COc1ccc(CN2CCN(c3n[nH]c(N)n3)CC2)c(OC)c1OC
- HR (Rattus norvegicus [1]): 420 beats min-1
- MABP (Rattus norvegicus [2]): 147 mmHg

Compound: Cl.Cl.Nc1n[nH]c(N2CCN(Cc3cccc4ccccc34)CC2)n1
- HR (Rattus norvegicus [1]): 350 beats min-1
- MABP (Rattus norvegicus [2]): 133 mmHg

Compound: Cc1ccc(CN2CCN(c3n[nH]c(N)n3)CC2)cc1
- HR (Rattus norvegicus [1]): 340 beats min-1
- HR (Rattus norvegicus [3]): 350 beats min-1
- MABP (Rattus norvegicus [2]): 112 mmHg
- MABP (Rattus norvegicus [4]): 70 mmHg

Compound: Nc1n[nH]c(N2CCN(CCCc3ccccc3)CC2)n1
- HR (Rattus norvegicus [1]): 380 beats min-1
- HR (Rattus norvegicus [3]): 520 beats min-1
- MABP (Rattus norvegicus [2]): 93 mmHg
- MABP (Rattus norvegicus [4]): 95 mmHg

Compound: CC(C)C(=O)N1CCN(c2n[nH]c(N)n2)CC1
- HR (Rattus norvegicus [1]): 410 beats min-1
- MABP (Rattus norvegicus [2]): 141 mmHg

Compound: C=CCN1CCN(c2nc(N)n[nH]2)CC1
- HR (Rattus norvegicus [1]): 360 beats min-1
- MABP (Rattus norvegicus [2]): 96 mmHg

Compound: Nc1n[nH]c(N2CCN(Cc3ccccc3)CC2)n1
- HR (Rattus norvegicus [1]): 360 beats min-1
- HR (Rattus norvegicus [6]): 400 beats min-1
- MABP (Rattus norvegicus [2]): 102 mmHg
- MABP (Rattus norvegicus [8]): 118 mmHg

Compound: Cc1ccc(C)c(CN2CCN(c3n[nH]c(N)n3)CC2)c1
- HR (Rattus norvegicus [1]): 400 beats min-1
- MABP (Rattus norvegicus [2]): 139 mmHg

Compound: CN1CCN(c2n[nH]c(N)n2)CC1
- HR (Rattus norvegicus [9]): 400 beats min-1
- HR (Rattus norvegicus [3]): 440 beats min-1
- MABP (Rattus norvegicus [2]): 116 mmHg
- MABP (Rattus norvegicus [4]): 133 mmHg

Compound: Nc1n[nH]c(N2CCN(CC3CC3)CC2)n1
- HR (Rattus norvegicus [1]): 390 beats min-1
- MABP (Rattus norvegicus [2]): 104 mmHg

Compound: CC(c1ccccc1)N1CCN(c2n[nH]c(N)n2)CC1 (stereo unspecified)
- HR (Rattus norvegicus [1]): 370 beats min-1
- MABP (Rattus norvegicus [2]): 136 mmHg

Compound: Nc1n[nH]c(N2CCN(Cc3ccc4ccccc4n3)CC2)n1
- HR (Rattus norvegicus [1]): 440 beats min-1
- MABP (Rattus norvegicus [2]): 121 mmHg

Compound: Nc1n[nH]c(N2CCN(Cc3cccc(C(F)(F)F)c3)CC2)n1
- HR (Rattus norvegicus [1]): 390 beats min-1
- MABP (Rattus norvegicus [2]): 129 mmHg

Compound: Nc1n[nH]c(N2CCN(CCc3ccccc3)CC2)n1
- HR (Rattus norvegicus [1]): 330 beats min-1
- HR (Rattus norvegicus [6]): 440 beats min-1
- MABP (Rattus norvegicus [2]): 77 mmHg
- MABP (Rattus norvegicus [8]): 142 mmHg

Compound: Nc1n[nH]c(N2CCN(Cc3ccc(F)cc3Cl)CC2)n1
- HR (Rattus norvegicus [1]): 410 beats min-1
- MABP (Rattus norvegicus [2]): 145 mmHg

Compound: N#Cc1ccc(CN2CCN(c3nc(N)n[nH]3)CC2)cc1
- HR (Rattus norvegicus [1]): 420 beats min-1
- MABP (Rattus norvegicus [2]): 127 mmHg

Compound: CN(C)c1ccc(CN2CCN(c3n[nH]c(N)n3)CC2)cc1
- HR (Rattus norvegicus [1]): 380 beats min-1
- HR (Rattus norvegicus [3]): 440 beats min-1
- MABP (Rattus norvegicus [2]): 111 mmHg
- MABP (Rattus norvegicus [4]): 129 mmHg

Compound: CCCCc1ccc(CN2CCN(c3n[nH]c(N)n3)CC2)cc1
- HR (Rattus norvegicus [1]): 360 beats min-1
- MABP (Rattus norvegicus [2]): 136 mmHg

Compound: Nc1n[nH]c(N2CCN(C/C=C/c3ccccc3)CC2)n1
- HR (Rattus norvegicus [1]): 430 beats min-1
- MABP (Rattus norvegicus [2]): 101 mmHg

Compound: Nc1n[nH]c(N2CCN(c3ccc(F)cc3)CC2)n1
- HR (Rattus norvegicus [1]): 420 beats min-1
- MABP (Rattus norvegicus [2]): 151 mmHg
